Screens: PubChem BioAssay, Johns Hopkins Ion Channel Center
hERG rescue – hERG (human) protection from proarrhythmic block. Q12809. CHO-hERG, FluxOR thallium flux, dofetilide IC70 present. activation (rescue from dofetilide block), less the hit threshold, % at 10 µM. actives 0.51% (n = 310,000). AID 1511;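 active = activation above the mean of controls blocked by dofetilide plus 5 SD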;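 note: thallium influx through hERG after potassium depolarization seen as dye fluorescence rise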
Kir21 block – Kir2.1 (mouse) channel inhibition; HEK293-Kir2.1, FluxOR thallium flux fluorescence; active compounds read low; AID 1672; actives 0.85% (n = 310,000); B-score at 10 µM;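 active = fluorescence ratio B-score at or below minus 3 SD of library scores, with starting-brightness B-score within 2 SD, cut at about -4.2 in these data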;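 note: channel flux triggered by added potassium and thallium sulfate stimulus; B-score of peak minus minimum fluorescence over baseline after thallium stimulus; more negative B-score means stronger Kir2.1 block with less thallium influx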
KCNQ1 pot – potentiators or activators of human KCNQ1 potassium channel | CHO-K1 KCNQ1, thallium flux FluxOR fluorescence; active compounds read high | B-score at 10 µM | actives 0.35% (n = 310,000);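 active = fluorescence ratio B-score, a plate-corrected score, at least three library SD, with initial intensity B-score within 5 SD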
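Medium – assay buffer, equal DMSO in all wells · Material – CHO-K1 cell line with stable KCNQ1 potassium channel expression · Signal – kinetic FluxOR thallium fluorescence, 10-s 1-Hz baseline, 110-s post-stimulus read · Compound – single concentration per compound, DMSO matched to controls · Schedule – 37 °C overnight plating, 90-min dark dye load, 20-min compound pretreatment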
KCNQ1 block – inhibitors of human KCNQ1 potassium channel; actives 1.3% (n = 310,000); B-score at 10 µM; CHO-K1 KCNQ1, FluxOR thallium flux fluorescence; active compounds read high; P51787; AID 2642;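 active = compounds whose thallium flux B-score, printed positive for inhibition, exceeds three library SD while starting fluorescence stays within three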;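 note: channel opened by potassium depolarization with thallium stimulus after 20 min compound exposure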
KCNK3 block – human KCNK3 channel inhibition, primary screen | actives 0.84% (n = 340,000) | B-score at 10 µM | CHO-KCNK3 thallium flux, FluxOR fluorescence; active compounds read low;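 active = B-score under library mean minus 4 SD, starting fluorescence ratio at most library mean plus 5 SD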;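 note: more negative B-score means stronger inhibition of thallium flux through KCNK3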
KCNK9 block – inhibitors of human KCNK9 two-pore domain potassium channel; Q9NPC2; HEK293 KCNK9, FluxOR thallium flux fluorescence; active compounds read low; B-score at 10 µM; actives 1.2% (n = 310,000);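 active = ratio B-score over 3 SD below the library mean, with starting fluorescence within 5 SD of its mean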;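 note: negative B-score means less thallium flux so channel inhibition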
Target sequence (Q9NPC2 whole entry, looked up, the tested form may be a part): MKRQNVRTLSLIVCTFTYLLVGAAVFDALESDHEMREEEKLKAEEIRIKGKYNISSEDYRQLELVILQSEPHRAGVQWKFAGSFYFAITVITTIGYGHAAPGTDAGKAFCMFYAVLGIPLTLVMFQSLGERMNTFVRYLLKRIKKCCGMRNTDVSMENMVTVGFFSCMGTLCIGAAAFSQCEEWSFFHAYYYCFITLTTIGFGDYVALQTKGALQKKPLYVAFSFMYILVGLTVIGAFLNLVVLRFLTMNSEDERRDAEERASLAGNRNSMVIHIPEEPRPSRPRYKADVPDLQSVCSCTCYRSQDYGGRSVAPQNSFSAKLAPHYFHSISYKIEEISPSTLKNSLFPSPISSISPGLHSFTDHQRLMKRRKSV
KCNK9 inh conf – human KCNK9 inhibitor confirmation; shares compounds with KCNK9 block; actives 43% (n = 4,900); inhibition, % at 10 µM; HEK293 KCNK9 cells, FluxOR thallium flux fluorescence; AID 492992;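 active = thallium signal inhibited by more than 5 SD of the compound-free buffer control wells, on both duplicate plates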;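 note: 0% = assay buffer control wells without compound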
Kir21 sel – tests whether KCNK9 modulators also affect mouse Kir2.1; actives 4% (n = 4,900); Kir2.1 cells, FluxOR thallium flux fluorescence; inhibition, % at 10 µM; AID 492993; shares compounds with KCNK9 block;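 active = thallium signal drop more than 5 SD beyond the mean of the no-compound control wells, seen in both duplicate plates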;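 note: signal is fluorescence rise after thallium addition divided by baseline fluorescence; plate controls were assay buffer only for no effect and full block by chlorpromazine control for full effect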
KCNK9 uninduced – second counter-screen for KCNK9 modulators: effect in non-induced cells | shares compounds with KCNK9 block | non-induced KCNK9-HEK293, FluxOR thallium flux | inhibition, % at 10 µM | actives 40% (n = 4,900);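 active = thallium signal drop beyond 5 SD of the untreated control mean, on both duplicate plates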;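 note: plate controls were buffer only IC0 wells for no effect and SID17386958 at its maximal inhibitory level for full effect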
Numbers without * were called inactive; i = inactive; / = no result given. An excerpt weighted towards active compounds, which were near 3.7% of everything screened.

SMILES | hERG rescue | Kir21 block | KCNQ1 pot | KCNQ1 block | KCNK3 block | KCNK9 block | KCNK9 inh conf | Kir21 sel | KCNK9 uninduced
CCC1(C)CC(CCNS(=O)(=O)c2ccc(C)cc2)(c2ccc(C)cc2)CCO1 (stereo not drawn) | -9.3 | -1.4 | i | i | i | i | / | / | /
CC(C)[C@H](NC(=O)c1ccccc1)C(=O)OCC(=O)Nc1sccc1C(N)=O | / | / | / | / | i | / | / | / | /
Cc1sc2ncnc(N3CCC(C)CC3)c2c1C | -12.5 | 1.51 | i | i | i | i | / | / | /
CC(=O)C[C@H]1c2cc(C(F)(F)F)ccc2S(=O)(=O)N1c1ccccc1 | -8.6 | 0.56 | i | i | i | i | / | / | /
O=[N+]([O-])c1cc(Cl)ccc1N1CCN(c2ccccc2O)CC1 | -18.9 | 2.03 | i | i | i | -8.48* | i | i | 25.0%*
O=C(CN(C(=O)c1csnn1)c1cccc(F)c1)NC1CCCC1 | -4.4 | 0.25 | i | i | i | i | / | / | /
O=C(Nc1ccc(F)cc1)c1nc(S(=O)(=O)Cc2ccccc2)ncc1Cl | -21.2 | -1.24 | i | i | i | -8.97* | 47.0%* | i | i
COc1cc(-c2nc3ccccn3c2/N=C/c2cc(OC)c(OC)c(OC)c2)ccc1O | -7.3 | -0.03 | i | i | i | i | / | / | /
COc1ccc(/C=N/NC(=O)c2nc(-c3ccccc3)cc(-c3ccccc3)n2)cc1OC | -16.2 | -2.23 | i | i | i | -9.73* | 31.0%* | i | i
O=C(CN1C(=O)S/C(=C\C=C\c2ccccc2)C1=O)Nc1ccccc1C(=O)O | -6.6 | 0.3 | i | i | i | i | i | i | i
CC(C)Oc1ccc(Nc2ncnc3ccccc23)cc1 | -8.9 | -1.43 | i | i | i | i | / | / | /
COC(=O)[C@@]1(Cc2ccccc2)[C@H]2C(=O)N(C)C(=O)[C@H]2[C@H]2CN=C(SCc3ccccc3)N21 | / | / | / | / | i | / | / | / | /
CCC(C)(C)n1nnnc1C(c1cccc(C#N)c1)N1CCN(c2cccc(C)c2C)CC1 (stereo not drawn) | -7.4 | 0.02 | i | i | -9.55* | -17.3* | 73.5%* | i | 38.0%*
CC1CCc2ccccc2N1C(N)=Nc1ccccc1 (stereo not drawn) | -12.4 | 0.01 | i | i | i | i | / | / | /
CCCCN(C)C(=O)CSc1nc(NCc2ccc(OC)cc2)c2ccccc2n1 | -12.1 | -1.58 | i | i | i | i | i | i | i
CN(C(=O)COC(=O)c1cccc(S(=O)(=O)N2CCCCC2)c1)C1CCS(=O)(=O)C1 (stereo not drawn) | -12.6 | 1.3 | i | i | i | i | / | / | /
CC(=O)c1nnn(-c2nc(N)nc(N(c3ccccc3)c3ccccc3)n2)c1C | -8.1 | -1.19 | i | i | i | i | / | / | /
Cc1ccnc(N2CCN(C(=O)CSc3nc4ccccc4nc3N3CCC(C)CC3)CC2)c1 | -14.2 | 0.2 | i | i | i | i | i | i | i
CN(c1ccccc1)S(=O)(=O)c1cccc(C(=O)OCC(=O)NCc2ccc3c(c2)OCO3)c1 | -8.2 | -0.01 | i | i | i | i | / | / | /
CCN(C(=O)c1ccc(S(=O)(=O)N2CCCCC2)cc1)C1CCS(=O)(=O)C1 (stereo not drawn) | -8.1 | 1.91 | i | i | i | i | / | / | /
CC(=O)c1cccc(N(C(=O)CNC(=O)c2ccco2)C(C(=O)NCC2CCCO2)c2ccccc2)c1 (stereo not drawn) | -4.1 | -1.42 | i | i | i | i | / | / | /
CN(C)S(=O)(=O)c1ccc(N2CCCC2)c(C(=O)Nc2ccccc2Br)c1 | -10.7 | -0.42 | i | i | i | i | i | i | i
COc1ccc2c(c1)c1c(n2C)[C@@H]2CC=C(CO)[C@@H](C1)N2C | / | / | / | / | i | / | / | / | /
COc1ccccc1/C=C1\Oc2cc(OC(=O)N3CCOCC3)ccc2C1=O | -7.5 | -1.52 | i | i | i | i | / | / | /
Cc1cc(C)cc(OCC(=O)NC2CCCc3ccccc32)c1 (stereo not drawn) | -7.6 | -0.07 | i | i | i | i | / | / | /
SMILES | hERG rescue | Kir21 block | KCNQ1 pot | KCNQ1 block | KCNK3 block | KCNK9 block | KCNK9 inh conf | Kir21 sel | KCNK9 uninduced
Cc1ccccc1C(=O)NC(=S)NCCc1ccccc1 | -3.3 | -0.92 | i | i | i | i | / | / | /
COc1ccc(-n2c(C)c(C)c3c(N)ncnc32)cc1 | -2.7 | -1.05 | i | i | i | i | / | / | /
O=C(CCc1ccccc1)N/N=C\C1CC=CCC1 (stereo not drawn) | -9.7 | 0.35 | i | i | i | i | / | / | /
COc1cccc(NC(=O)c2ccco2)c1 | -7.3 | -1.15 | i | i | i | i | / | / | /
Cc1cc2nc(C(C)(C)C)cc(N)n2n1 | -10.4 | -0.81 | i | i | i | i | / | / | /
Cc1cc(C(=O)COC(=O)c2ccc(Br)o2)c(C)n1Cc1ccco1 | -8.3 | 0.54 | i | i | / | i | i | i | i
O=C(O)Cn1c2ccccc2c2n[nH]c(=S)nc21 | -0.2 | -0.18 | i | i | i | i | / | / | /
CCOc1ccccc1N1CCN(C(=O)c2cc3c(C)cc(C)cc3[nH]2)CC1 | -6.2 | -1.06 | i | i | i | -8.29* | i | i | i
Cc1ccc2c(c1)N(C(=O)NC1CCCCC1)C(C)(C)CC2C (stereo not drawn) | -16.2 | -0.36 | i | i | i | i | i | i | i
COc1cccc(Nc2nc(-c3ccc4c(c3)OCCO4)cs2)c1 | -7.8 | -0.06 | i | i | i | i | i | i | i
Clc1cccc(N2CCN(Cc3nnc(-c4ccccc4)o3)CC2)c1 | -12.8 | -0.29 | i | i | i | i | i | i | i
Cn1cc(SCC(=O)N2CCOCC2)c2ccccc21 | -5.2 | 1.05 | i | i | i | i | / | / | /
CCCC1CCC(=NNC(=O)OC(C)(C)C)CC1 (stereo not drawn) | -5.5 | 1.1 | i | i | i | i | / | / | /
CC1CC(C)(C)N(C(=O)CN2CCN(C)CC2)c2ccccc21 (stereo not drawn) | -7.4 | 0.02 | i | i | i | i | / | / | /
